Measurements published in ChEMBL document CHEMBL1146568, “Xanthones and benzophenones from the stems of Garcinia multiflora” (J Nat Prod, 2003).

Experiments:
[1] = Toxicity against brine shrimp; format: organism-based; details: artemia, in vivo; read-out: LD50 (the source's name)
[2] = test system: Radical scavenging activity; assay: Antioxidant activity assessed as DPPH radical scavenging activity; format: functional
Procedure, shortened: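 Test sample in EtOH mixed with a 0.1 mM DPPH solution in EtOH (concentration before mixing). Absorbance read at 517 nm after 20 min. Scavenging taken as the drop in DPPH absorbance, expressed as a percentage of a DPPH control without sample. Catechin served as the positive control.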

Row | SMILES | LC50 [1] [µM] | IC50 [2] [µM]
1 | O=C(c1cccc(O)c1)c1c(O)cc(O)cc1O | > 100 | 66.3
2 | COc1cc(O)cc(O)c1C(=O)c1ccc(O)c(O)c1 | > 100 | 7.8
3 | COc1ccc2cc3[n+](cc2c1OC)CCc1cc2c(cc1-3)OCO2 [BERBERINE CHLORIDE] | 67 | –
4 | Oc1cc(O)c2c(c1)OC(c1ccc(O)c(O)c1)C(O)C2 (configuration not stated) [CATECHIN] | – | 2.53
5 | CC(C)=CCC/C(C)=C/CC1(CC=C(C)C)C(=O)C(O)=Cc2oc3cc(O)cc(O)c3c(=O)c21 (configuration not stated) [GARCINIANONE A] | 7.7 | 107
6 | CC(C)=CCC/C(C)=C\CC1(CC=C(C)C)C(=O)C(O)=Cc2oc3cc(O)cc(O)c3c(=O)c21 (configuration not stated) [GARCINIANONE B] | 25.8 | 145
7 | O=C(c1ccc(O)c(O)c1)c1c(O)cc(O)cc1O [MACLURIN] | 43.1 | 5.3
